Our source for the inhibition values is ChEMBL document CHEMBL1165965, “Synthesis and structure-activity relationships of 1,2,3,4-tetrahydropyrido[2,3-b]pyrazines as potent and selective inhibitors of the anaplastic lymphoma kinase” (Bioorg Med Chem, 2010).

Molecules are shown by their SMILES.

Assay [1] addresses MAP kinase-interacting serine/threonine-protein kinase 2 (Homo sapiens) (UniProt Q9HBH9). As to the kind of experiment: Inhibition of MKNK2 at 1 uM. Put shortly: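 Kinase-panel screen using KINOMEscan technology, with 250–400 kinases per panel. Each compound was tested at a single concentration, and inhibition of each kinase was recorded. Selectivity was summarised as S(90), the fraction of kinases inhibited by more than 90%.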

Assay [2] deals with Epidermal growth factor receptor (Homo sapiens) (UniProt P04626+P00533+Q15303+P21860). The assay can be described thus: Inhibition of EGFR L747-E749del, A750P mutant at 1 uM. It counts as protein assay. The gist of the method:
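Single-concentration screen using Ambit Bioscience KINOMEscan technology across a panel of 250–400 kinases. Per-kinase inhibition from this screen was summarized as S(90), the fraction of kinases inhibited by more than 90%.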

In assay [3] the target is Vascular endothelial growth factor receptor 2 (Homo sapiens) (UniProt P35968). As to the kind of experiment: Inhibition of VEGFR2 at 1 uM.
Chain of Vascular endothelial growth factor receptor 2 (Homo sapiens) (P35968 whole entry, the tested form may be a part): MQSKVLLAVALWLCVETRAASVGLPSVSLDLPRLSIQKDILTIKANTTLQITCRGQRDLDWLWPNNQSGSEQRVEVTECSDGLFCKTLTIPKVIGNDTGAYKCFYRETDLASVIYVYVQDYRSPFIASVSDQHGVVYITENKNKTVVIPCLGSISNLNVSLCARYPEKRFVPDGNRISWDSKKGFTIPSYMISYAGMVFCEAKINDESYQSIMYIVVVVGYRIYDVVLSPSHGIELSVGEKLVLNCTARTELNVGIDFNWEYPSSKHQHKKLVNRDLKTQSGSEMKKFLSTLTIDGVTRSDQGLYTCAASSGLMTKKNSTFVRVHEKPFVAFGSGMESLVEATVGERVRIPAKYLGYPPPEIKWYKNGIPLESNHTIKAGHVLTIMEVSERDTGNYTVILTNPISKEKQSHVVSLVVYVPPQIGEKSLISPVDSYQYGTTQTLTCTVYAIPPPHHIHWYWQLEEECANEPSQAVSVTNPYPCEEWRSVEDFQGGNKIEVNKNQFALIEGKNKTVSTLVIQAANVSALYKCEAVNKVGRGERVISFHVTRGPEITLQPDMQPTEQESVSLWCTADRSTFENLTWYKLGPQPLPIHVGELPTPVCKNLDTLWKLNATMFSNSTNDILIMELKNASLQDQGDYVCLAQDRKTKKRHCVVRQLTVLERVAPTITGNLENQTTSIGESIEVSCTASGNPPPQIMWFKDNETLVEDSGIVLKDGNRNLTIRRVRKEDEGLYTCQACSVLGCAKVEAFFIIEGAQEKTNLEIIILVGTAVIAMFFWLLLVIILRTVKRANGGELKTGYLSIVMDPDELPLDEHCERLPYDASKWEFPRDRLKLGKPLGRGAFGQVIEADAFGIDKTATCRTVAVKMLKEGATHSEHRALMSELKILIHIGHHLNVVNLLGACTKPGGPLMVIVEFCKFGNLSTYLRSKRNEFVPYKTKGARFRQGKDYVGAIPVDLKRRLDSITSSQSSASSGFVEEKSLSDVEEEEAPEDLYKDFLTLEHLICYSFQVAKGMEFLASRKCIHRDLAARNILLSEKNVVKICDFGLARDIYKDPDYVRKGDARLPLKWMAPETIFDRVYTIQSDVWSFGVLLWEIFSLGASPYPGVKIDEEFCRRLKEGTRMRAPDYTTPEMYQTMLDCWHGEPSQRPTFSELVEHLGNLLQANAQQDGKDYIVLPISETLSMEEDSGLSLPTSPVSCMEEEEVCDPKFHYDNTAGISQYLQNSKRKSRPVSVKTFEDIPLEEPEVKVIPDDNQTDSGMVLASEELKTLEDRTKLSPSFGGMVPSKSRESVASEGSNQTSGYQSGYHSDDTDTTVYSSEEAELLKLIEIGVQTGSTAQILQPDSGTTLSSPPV
Assay [4] concerns the target Tyrosine-protein kinase JAK2 (Homo sapiens) (UniProt O60674). The assay can be described thus: Inhibition of JAK2 JH1 catalytic domain at 1 uM. The gist of the method: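 Single-concentration screen on the Ambit KINOMEscan platform, run against a panel of 250–400 kinases. Per-kinase inhibition was also summarized as S(90), the fraction of kinases inhibited by more than 90%.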

Assay [5] deals with T1, Calcium/calmodulin-dependent protein kinase type IV (Homo sapiens) (UniProt Q16566).
T1 sequence (whole entry): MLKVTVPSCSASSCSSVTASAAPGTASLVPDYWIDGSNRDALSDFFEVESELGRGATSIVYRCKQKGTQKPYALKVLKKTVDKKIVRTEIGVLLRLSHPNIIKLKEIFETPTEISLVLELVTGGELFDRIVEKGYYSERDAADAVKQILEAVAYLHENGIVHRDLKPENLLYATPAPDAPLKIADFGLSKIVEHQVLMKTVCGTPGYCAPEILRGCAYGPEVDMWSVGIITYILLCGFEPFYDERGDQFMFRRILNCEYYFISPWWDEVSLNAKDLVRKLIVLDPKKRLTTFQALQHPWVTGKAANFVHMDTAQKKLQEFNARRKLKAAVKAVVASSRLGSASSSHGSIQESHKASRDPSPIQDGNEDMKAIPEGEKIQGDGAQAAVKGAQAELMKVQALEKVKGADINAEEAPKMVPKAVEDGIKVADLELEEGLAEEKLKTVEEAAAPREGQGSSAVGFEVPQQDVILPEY
The assay can be described thus: Inhibition of CAMK4 at 1 uM.

The target in assay [6] is T2, Inhibitor of nuclear factor kappa-B kinase subunit beta (Homo sapiens) (UniProt O14920).
T2 sequence (whole entry): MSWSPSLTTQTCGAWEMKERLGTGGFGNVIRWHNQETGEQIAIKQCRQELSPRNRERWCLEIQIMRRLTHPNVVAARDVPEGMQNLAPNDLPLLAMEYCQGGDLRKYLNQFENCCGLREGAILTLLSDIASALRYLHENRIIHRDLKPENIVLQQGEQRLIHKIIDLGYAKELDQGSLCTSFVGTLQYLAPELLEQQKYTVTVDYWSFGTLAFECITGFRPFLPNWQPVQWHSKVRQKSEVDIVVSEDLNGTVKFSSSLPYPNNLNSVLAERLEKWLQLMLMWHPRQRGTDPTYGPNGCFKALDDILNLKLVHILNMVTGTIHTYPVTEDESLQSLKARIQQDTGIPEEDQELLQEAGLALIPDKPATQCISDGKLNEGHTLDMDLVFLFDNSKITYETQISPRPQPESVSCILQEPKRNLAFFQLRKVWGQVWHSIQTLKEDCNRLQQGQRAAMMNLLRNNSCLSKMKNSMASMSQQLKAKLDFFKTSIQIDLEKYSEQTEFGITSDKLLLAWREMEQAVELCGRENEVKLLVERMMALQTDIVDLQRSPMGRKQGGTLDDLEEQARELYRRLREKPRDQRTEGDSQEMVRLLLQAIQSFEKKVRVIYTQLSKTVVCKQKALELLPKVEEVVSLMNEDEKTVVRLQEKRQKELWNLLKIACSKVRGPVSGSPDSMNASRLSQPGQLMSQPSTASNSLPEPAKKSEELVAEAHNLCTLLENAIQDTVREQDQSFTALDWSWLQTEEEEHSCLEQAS
As to the kind of experiment: Inhibition of IKK-beta at 1 uM.

In assay [7] the target is T3, Mitogen-activated protein kinase kinase kinase 15 (Homo sapiens) (UniProt Q6ZN16).
T3 sequence (whole entry): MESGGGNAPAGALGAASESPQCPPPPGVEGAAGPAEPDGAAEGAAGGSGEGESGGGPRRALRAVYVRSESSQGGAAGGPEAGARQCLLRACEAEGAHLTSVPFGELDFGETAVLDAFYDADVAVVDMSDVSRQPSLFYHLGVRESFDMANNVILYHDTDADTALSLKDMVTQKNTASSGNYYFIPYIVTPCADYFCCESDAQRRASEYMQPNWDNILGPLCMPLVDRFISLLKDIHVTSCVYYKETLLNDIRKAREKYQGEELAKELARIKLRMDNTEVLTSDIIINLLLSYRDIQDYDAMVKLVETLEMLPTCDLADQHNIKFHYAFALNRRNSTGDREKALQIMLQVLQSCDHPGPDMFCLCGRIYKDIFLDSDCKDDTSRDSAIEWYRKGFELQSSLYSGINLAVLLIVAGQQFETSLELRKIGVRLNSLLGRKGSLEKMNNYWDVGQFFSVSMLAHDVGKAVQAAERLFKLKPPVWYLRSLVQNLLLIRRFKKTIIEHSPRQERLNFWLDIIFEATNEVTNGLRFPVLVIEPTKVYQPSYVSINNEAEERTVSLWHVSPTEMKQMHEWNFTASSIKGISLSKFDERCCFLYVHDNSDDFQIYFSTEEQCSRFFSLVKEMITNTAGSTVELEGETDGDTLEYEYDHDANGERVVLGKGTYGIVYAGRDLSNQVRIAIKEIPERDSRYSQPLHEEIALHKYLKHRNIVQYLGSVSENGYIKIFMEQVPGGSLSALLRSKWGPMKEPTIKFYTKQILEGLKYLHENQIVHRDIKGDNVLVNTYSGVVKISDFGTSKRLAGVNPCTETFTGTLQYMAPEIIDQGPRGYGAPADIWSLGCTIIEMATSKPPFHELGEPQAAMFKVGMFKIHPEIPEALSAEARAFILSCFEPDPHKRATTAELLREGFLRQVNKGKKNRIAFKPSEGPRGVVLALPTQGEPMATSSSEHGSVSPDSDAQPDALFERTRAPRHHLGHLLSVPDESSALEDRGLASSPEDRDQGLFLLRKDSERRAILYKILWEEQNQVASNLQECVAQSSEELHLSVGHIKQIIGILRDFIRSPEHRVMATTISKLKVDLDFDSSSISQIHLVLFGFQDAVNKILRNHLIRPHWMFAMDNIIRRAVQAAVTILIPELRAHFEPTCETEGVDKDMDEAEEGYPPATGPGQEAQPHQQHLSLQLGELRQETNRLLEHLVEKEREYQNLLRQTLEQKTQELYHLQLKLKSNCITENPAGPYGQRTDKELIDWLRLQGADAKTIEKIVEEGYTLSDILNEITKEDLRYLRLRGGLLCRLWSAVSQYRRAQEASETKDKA
As to the kind of experiment: Inhibition of MAP3K15 at 1 uM.

Chain of Tyrosine-protein kinase JAK2 (Homo sapiens) (O60674 whole entry, the tested form may be a part): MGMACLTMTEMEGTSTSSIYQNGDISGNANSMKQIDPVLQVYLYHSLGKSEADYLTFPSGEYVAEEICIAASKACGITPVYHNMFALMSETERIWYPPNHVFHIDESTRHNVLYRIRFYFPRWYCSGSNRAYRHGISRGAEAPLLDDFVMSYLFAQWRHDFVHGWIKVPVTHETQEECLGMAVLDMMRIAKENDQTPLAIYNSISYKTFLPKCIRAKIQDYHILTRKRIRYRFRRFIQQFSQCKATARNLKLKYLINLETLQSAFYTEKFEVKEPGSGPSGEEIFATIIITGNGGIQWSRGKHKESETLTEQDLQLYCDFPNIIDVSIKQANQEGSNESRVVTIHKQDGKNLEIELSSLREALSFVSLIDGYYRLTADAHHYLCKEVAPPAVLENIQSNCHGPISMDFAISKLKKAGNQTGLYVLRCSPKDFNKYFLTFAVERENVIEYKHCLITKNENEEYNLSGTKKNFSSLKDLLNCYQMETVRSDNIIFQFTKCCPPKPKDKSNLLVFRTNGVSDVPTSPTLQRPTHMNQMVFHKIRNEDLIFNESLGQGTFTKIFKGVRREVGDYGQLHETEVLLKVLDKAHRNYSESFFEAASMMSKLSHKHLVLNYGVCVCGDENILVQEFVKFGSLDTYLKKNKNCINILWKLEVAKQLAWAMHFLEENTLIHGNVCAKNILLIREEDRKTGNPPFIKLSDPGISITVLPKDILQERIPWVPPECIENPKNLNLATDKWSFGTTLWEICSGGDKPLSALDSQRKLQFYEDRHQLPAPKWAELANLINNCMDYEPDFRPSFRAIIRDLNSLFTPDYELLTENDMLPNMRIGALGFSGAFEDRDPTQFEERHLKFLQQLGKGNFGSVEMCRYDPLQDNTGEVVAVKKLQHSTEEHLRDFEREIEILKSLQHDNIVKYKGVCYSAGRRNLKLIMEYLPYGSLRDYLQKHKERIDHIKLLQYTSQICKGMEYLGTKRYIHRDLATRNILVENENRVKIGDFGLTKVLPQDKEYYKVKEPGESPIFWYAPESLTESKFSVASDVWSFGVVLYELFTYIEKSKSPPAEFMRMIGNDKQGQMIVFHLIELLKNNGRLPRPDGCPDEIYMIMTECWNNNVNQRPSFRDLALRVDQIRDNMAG
Chain of MAP kinase-interacting serine/threonine-protein kinase 2 (Homo sapiens) (Q9HBH9 whole entry, looked up): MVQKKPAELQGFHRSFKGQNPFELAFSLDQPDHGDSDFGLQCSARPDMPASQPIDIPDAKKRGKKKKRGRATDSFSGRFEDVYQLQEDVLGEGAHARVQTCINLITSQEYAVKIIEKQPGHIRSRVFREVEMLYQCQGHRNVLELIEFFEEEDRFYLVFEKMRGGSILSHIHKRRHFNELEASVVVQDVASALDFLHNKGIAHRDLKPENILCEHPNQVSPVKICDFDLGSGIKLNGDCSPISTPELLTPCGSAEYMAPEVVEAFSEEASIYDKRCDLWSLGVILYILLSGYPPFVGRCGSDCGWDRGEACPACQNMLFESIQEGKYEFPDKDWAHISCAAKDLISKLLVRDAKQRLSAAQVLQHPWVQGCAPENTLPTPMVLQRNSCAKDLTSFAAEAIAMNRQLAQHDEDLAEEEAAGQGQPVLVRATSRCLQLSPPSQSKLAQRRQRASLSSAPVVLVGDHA

The inhibition is the change of the read-out against control, counted positive when it falls. On to `O=C(c1ccc(-c2cnc3c(c2)N(Cc2cc(Cl)ccc2C(F)(F)F)CCN3)cc1)N1CCCCC1`, for which the inhibition in assay [1] was less than 50%; in assay [2], less than 50%; in assay [3] it was less than 50%; in assay [4], 96.3%.

With `CN1CCN(c2ccc(-c3cnc4c(c3)N(Cc3c(F)ccc(F)c3Cl)CCN4)cn2)CC1`, the inhibition in assay [1], in assay [2], in assay [3], in assay [5], in assay [6] and in assay [7] was less than 50% in each case. The molecule also had an inhibition in assay [4] of 77%.

Take `COC1CCN(C(=O)c2ccc(-c3cnc4c(c3)N(Cc3cc(Cl)ccc3C(F)(F)F)CCN4)cc2)CC1`: the inhibition in assay [1], in assay [2] and in assay [3] was less than 50% each time.

In the case of `O=C(O)c1ccc(-c2cnc3c(c2)N(Cc2cc(Cl)ccc2C(F)(F)F)CCN3)cc1`, the inhibition in assay [1] was less than 50%; in assay [2], less than 50%; in assay [3] it was less than 50%; in assay [4], 95.1%.

`FC(F)(F)c1ccc(Cl)cc1CN1CCNc2ncc(-c3ccnc(N4CCNCC4)c3)cc21`: the inhibition in assay [1], in assay [2], in assay [3], in assay [5], in assay [6] and in assay [7] was less than 50% throughout. Further, in assay [4], the inhibition amounted to 97%.

On to `CN1CCN(c2ccc(-c3cnc4c(c3)N(Cc3cc(Cl)ccc3Cl)CCN4)cn2)CC1`, for which the inhibition in assay [1], in assay [2], in assay [3], in assay [5], in assay [6] and in assay [7] was less than 50% in each case. In assay [4], the inhibition is 95%.

As to `O=C(c1ccc(-c2cnc3c(c2)N(Cc2cc(Cl)ccc2C(F)(F)F)CCN3)cc1)N1CCC(N2CCCC2)CC1`, the inhibition is less than 50% in assay [1], less than 50% in assay [2], less than 50% in assay [3] and 99.5% in assay [4].

Turning to `CN1CCN(c2ccc(-c3cnc4c(c3)N(Cc3cc(Cl)ccc3C(F)(F)F)CCN4)cn2)CC1`, the inhibition in assay [1], in assay [2], in assay [3], in assay [5], in assay [6] and in assay [7] was less than 50% in each case. The same molecule registered an inhibition in assay [4] of 94%.

As for `CC(=O)N1CCN(c2cc(-c3cnc4c(c3)N(Cc3cc(Cl)ccc3C(F)(F)F)CCN4)ccn2)CC1`, the inhibition in assay [1], in assay [2], in assay [3], in assay [5], in assay [6] and in assay [7] was less than 50% in each case. Moreover, the inhibition in assay [4] turned out to be 96%.

`CN1CCN(c2ccc(-c3cnc4c(c3)N(Cc3cc(F)ccc3F)CCN4)cn2)CC1`: the inhibition in assay [1], in assay [2], in assay [3], in assay [5], in assay [6] and in assay [7] was less than 50% each time. The inhibition in assay [4] came to 94.7%.
